Results as given in ChEMBL document CHEMBL1153392, “Identification of a metabolically stable triazolopyrimidine-based dihydroorotate dehydrogenase inhibitor with antimalarial activity in mice” (J Med Chem, 2009).
The source made the active and inactive calls. The calls are words filed in the database; no cut-off is given here.

Legend:
[1] = target: T1, Dihydroorotate dehydrogenase (Plasmodium falciparum, UniProt Q54A96); assay: Inhibition of Plasmodium falciparum DHODH
T1 sequence (Q54A96 whole entry): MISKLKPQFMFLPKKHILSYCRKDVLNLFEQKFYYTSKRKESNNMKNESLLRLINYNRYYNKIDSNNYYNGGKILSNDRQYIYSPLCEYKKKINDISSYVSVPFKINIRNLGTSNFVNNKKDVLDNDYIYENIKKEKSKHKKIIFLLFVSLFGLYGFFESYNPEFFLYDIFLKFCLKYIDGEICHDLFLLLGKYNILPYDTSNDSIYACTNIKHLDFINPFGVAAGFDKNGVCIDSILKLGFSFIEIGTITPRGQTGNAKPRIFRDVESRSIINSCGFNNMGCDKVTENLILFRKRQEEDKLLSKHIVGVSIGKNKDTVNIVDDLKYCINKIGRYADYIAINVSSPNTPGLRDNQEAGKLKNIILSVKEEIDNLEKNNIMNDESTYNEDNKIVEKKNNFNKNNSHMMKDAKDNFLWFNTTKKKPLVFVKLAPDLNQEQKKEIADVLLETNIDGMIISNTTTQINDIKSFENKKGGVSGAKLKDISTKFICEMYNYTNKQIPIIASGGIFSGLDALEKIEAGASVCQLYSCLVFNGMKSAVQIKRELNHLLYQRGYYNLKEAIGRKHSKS
Summary of the method: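 Truncated soluble recombinant enzyme expressed in E. coli. Triplicate points per inhibitor concentration; IC50 from fit to Vi = Vo/(1+[I]/IC50).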

Liver microsomes [2] = conditions: human, 1 µM
Plasmodium berghei [3] = assay: Inhibition of Plasmodium berghei ANKA DHODH
Summary of the method: (§1)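 Truncated soluble enzyme expressed in E. coli and purified. DCIP (0.12 mM) reduction followed at 600 nm with 5-10 nM enzyme, 0.2 mM L-dihydroorotate and 0.02 mM CoQD in 100 mM HEPES pH 8.0, 150 mM NaCl, 10% glycerol, 0.1% Triton, 20 °C. Triplicate points per concentration; IC50 fitted.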

Liver microsomes [4] = conditions: human, 1 µM; remark: listed apart in the source
[5] = target: Dihydroorotate dehydrogenase (quinone), mitochondrial (Homo sapiens, UniProt Q02127); assay: Inhibition of human DHODH; summary of the method: as §1
Plasmodium falciparum = assay: Antiplasmodial activity against Plasmodium falciparum 3D7 by [3H]hypoxanthine uptake; format: functional, organism-based
Summary of the method: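 Proliferation of drug-treated infected erythrocytes measured by [3H]hypoxanthine uptake over a range of inhibitor concentrations, triplicate points per concentration. EC50 derived from a Hill-slope logistic fit.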

[6] = Plasma concentration in Swiss mouse at 50 mg/kg, po administered as single dose for 240 mins; format: ADME, organism-based; set-up: dose 50 mg/kg, route oral; conditions: read-out: C0
Summary of the method: (§2)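 Nonfasted male Swiss outbred mice, 23-33 g, fed ad libitum. Single oral gavage as a suspension in 0.5% CMC, 0.5% benzyl alcohol, 0.4% Tween-80. One cardiac-puncture blood sample per mouse per time point. Plasma analysed by LC-MS/MS after acetonitrile precipitation, with diazepam as internal standard and a plasma calibration curve. PK parameters taken from mean concentration-time profiles.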

Mus musculus [7] = assay: Plasma concentration in Swiss mouse at 50 mg/kg, po administered as single dose; format: ADME, organism-based; set-up: dose 50 mg/kg, route oral; conditions: in vivo; summary of the method: as §2
Mus musculus [8] = assay: Toxicity in Plasmodium berghei NK65 infected BALB/c mice (Mus musculus) at 100 mg/kg, perorally administered every 4 hrs x 10 doses followed by every 6 hrs x 6 doses schedule; format: organism-based; set-up: dose 100 mg/kg, route oral; conditions: in vivo, po
Summary of the method: (§3)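 P. berghei-infected female BALB/c mice dosed by oral gavage in 0.5% CMC/0.4% Tween-80/0.5% benzyl alcohol. Tail bleeds and body weighing done daily. Animals monitored for ill effects and euthanized when the no-drug controls lost 20% of their pre-infection body weight.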

Plasmodium berghei [9] = assay: Antimalarial activity as reduced parasitaemia against Plasmodium berghei NK65 infected BALB/c mice (Mus musculus) at 100 mg/kg peroral dose at 10x4hrs then 6x6hrs; format: functional, organism-based; set-up: dose 100 mg/kg
Summary of the method: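 Female BALB/c mice, 8-10 weeks old, infected ip with 2 × 10^7 infected erythrocytes 24 h before dosing; ≥0.1% parasitemia verified. Oral gavage in 0.5% CMC/0.4% Tween-80/0.5% benzyl alcohol every 4 h × 10 doses, then every 6 h × 6 doses (n = 6 per group), against vehicle controls. Parasitemia counted daily by light microscopy of Wright-Giemsa stained thin tail-blood smears.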

Plasmodium berghei [10] = assay: (§4) Antimalarial activity as reduced growth at day 5 in Plasmodium berghei NK65 infected BALB/c mice (Mus musculus) at 50 mg/kg peroral dose over 4 days; format: functional; set-up: scale not given: the % may be the effect or the level left; conditions: route oral
Summary of the method: (§5)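 Female BALB/c mice, 8-10 weeks old, infected ip with 2 × 10^7 infected erythrocytes 24 h before the first dose; ≥0.1% parasitemia confirmed first. Dosing by oral gavage in 0.5% CMC/0.4% Tween-80/0.5% benzyl alcohol, once daily (n = 3) or twice daily (n = 5) on days 1-4, with vehicle controls. Parasitemia counted daily from Wright-Giemsa thin tail-blood smears; suppression reported on day 5.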

Mus musculus [11] = assay: Toxicity in Plasmodium berghei NK65 infected BALB/c mice (Mus musculus) at 50 mg/kg, perorally bid for 4 days measured on day 5 postinfection; format: organism-based; set-up: dose 50 mg/kg, route oral; conditions: in vivo, po, 96 h; summary of the method: as §3
Mus musculus [12] = assay: Toxicity in Swiss mouse at 20 mg/kg, po administered as single dose; format: organism-based; set-up: dose 20 mg/kg, route oral; conditions: in vivo
Summary of the method: (§6)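 Nonfasted male Swiss outbred mice, 23-33 g, given a single oral gavage dose suspended in 0.5% CMC/0.5% benzyl alcohol/0.4% Tween-80, then watched for adverse reactions over the plasma sampling period.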

[13] = Half life in Swiss mouse at 50 mg/kg, po administered as single dose; format: ADME, organism-based; set-up: dose 50 mg/kg, route oral; conditions: in vivo; summary of the method: as §2
Plasmodium berghei [14] = assay: as §4; format: functional; set-up: scale not given: the % may be the effect or the level left; conditions: route oral; summary of the method: as §5; remark: listed apart in the source
[15] = Plasma concentration in Swiss mouse at 50 mg/kg, po administered as single dose for 16 hrs; format: ADME, organism-based; set-up: dose 50 mg/kg, route oral; summary of the method: as §2
Mus musculus [16] = assay: Toxicity in Swiss mouse at 50 mg/kg, po administered as single dose; format: organism-based; set-up: dose 50 mg/kg, route oral; conditions: in vivo; summary of the method: as §6
Mus musculus [17] = assay: Toxicity in Plasmodium berghei NK65 infected BALB/c mice (Mus musculus) at 50 mg/kg, perorally qd for 4 days measured on day 5 postinfection; format: organism-based; set-up: dose 50 mg/kg, route oral; conditions: in vivo, po, 96 h; summary of the method: as §3
Mus musculus [18] = assay: Plasma concentration in Swiss mouse at 20 mg/kg, po administered as single dose; format: ADME, organism-based; set-up: dose 20 mg/kg, route oral; conditions: in vivo; summary of the method: as §2

Sequence of Dihydroorotate dehydrogenase (quinone), mitochondrial (Q02127 whole entry): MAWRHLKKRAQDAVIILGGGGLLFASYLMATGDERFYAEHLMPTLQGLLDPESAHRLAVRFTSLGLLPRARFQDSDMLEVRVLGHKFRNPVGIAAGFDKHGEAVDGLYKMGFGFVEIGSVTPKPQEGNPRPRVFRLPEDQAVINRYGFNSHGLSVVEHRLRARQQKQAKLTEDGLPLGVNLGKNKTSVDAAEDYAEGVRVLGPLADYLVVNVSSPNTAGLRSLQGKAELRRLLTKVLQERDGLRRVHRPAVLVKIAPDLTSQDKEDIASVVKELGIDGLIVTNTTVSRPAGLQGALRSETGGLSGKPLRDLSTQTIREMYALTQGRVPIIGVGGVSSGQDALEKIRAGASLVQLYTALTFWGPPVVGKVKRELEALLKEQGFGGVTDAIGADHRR

Row | Structure (SMILES) | IC50 [1] [µM] | IC50 (Plasmodium berghei [3]) [µM] | EC50 (Plasmodium falciparum) [µM] | also measured
1 | Cc1cc(Nc2ccc(C)c(F)c2)n2ncnc2n1 | 0.86 | 3.2 | 3.6 | CL (Liver microsomes [2]): 49 µL/min/mg; t1/2 (Liver microsomes [4]): 0.6 h; IC50 [5]: > 100 µM
2 | Cc1cc(Nc2ccc(C(F)(F)F)c(F)c2)n2ncnc2n1 | 0.077 | 0.26 | 1.3 | CL (Liver microsomes [2]): 4.8 µL/min/mg; t1/2 (Liver microsomes [4]): 6 h; IC50 [5]: > 100 µM
3 | Cc1ccc(Nc2cc(C)nc3ncnn23)c(F)c1 | 27 | > 100 | 35 | –
4 | Cc1cc(Nc2cc(F)c(F)cc2F)n2ncnc2n1 | 17 | > 100 | > 50 | –
5 | Cc1cc(Nc2ccc(F)c(C)c2)n2ncnc2n1 | 4.6 | 21 | 8.7 | –
6 | Cc1cc(Nc2c(F)cc(F)cc2F)n2ncnc2n1 | > 100 | > 100 | – | –
7 | Cc1cc(Nc2ccccc2Cl)n2ncnc2n1 | > 100 | > 100 | 30 | –
8 | Cc1cc(Nc2ccc(C)c(C(F)(F)F)c2)n2ncnc2n1 | 1.55 | 7.3 | – | IC50 [5]: > 100 µM
9 | Cc1cc(Nc2ccc(F)c(F)c2)n2ncnc2n1 | 8 | 10 | > 50 | –
10 | Cc1cc(Nc2cccc(F)c2)n2ncnc2n1 | 9.2 | > 100 | 34 | CL (Liver microsomes [2]): 18 µL/min/mg; t1/2 (Liver microsomes [4]): 1.62 h
11 | Cc1cc(Nc2cc(F)ccc2F)n2ncnc2n1 | > 50 | > 100 | > 50 | –
12 | Cc1cc(Nc2cccc(F)c2F)n2ncnc2n1 | 39 | > 100 | – | –
13 | Cc1cc(Nc2c(F)c(F)c(F)c(F)c2F)n2ncnc2n1 | > 100 | > 100 | > 50 | –
14 | Cc1cc(Nc2ccc3cc4ccccc4cc3c2)n2ncnc2n1 | – | – | – | concentration at 4 h [6]: 1000 nM; CL (Liver microsomes [2]): 37 µL/min/mg; t1/2 (Liver microsomes [4]): 0.717 h; concentration (Mus musculus [7]): 2000 nM; Activity (Mus musculus [8]): Non-toxic; Activity (Plasmodium berghei [9]): inactive
15 | Cc1cc(Nc2ccc(C(F)(F)F)cc2)n2ncnc2n1 | – | – | – | Activity (Plasmodium berghei [10]): 71%; Activity (Mus musculus [11]): Non-toxic; Activity (Mus musculus [12]): Non-toxic; CL (Liver microsomes [2]): 7.5 µL/min/mg; half-life [13]: 3 h; Activity (Plasmodium berghei [14]): 95%; concentration at 16 h [15]: 1000 nM; t1/2 (Liver microsomes [4]): 3.83 h; Activity (Mus musculus [16]): Non-toxic; Activity (Mus musculus [17]): Non-toxic; concentration (Mus musculus [7]): 27600 nM; concentration (Mus musculus [18]): 7900 nM
16 | Cc1cc(Nc2ccc(Cl)cc2)n2ncnc2n1 | 1.6 | 5.7 | 12 | IC50 [5]: > 100 µM
17 | Cc1cc(Nc2ccc(F)c(F)c2F)n2ncnc2n1 | 29 | > 100 | > 50 | –
18 | Cc1cc(Nc2ccc(-c3ccccc3)cc2)n2ncnc2n1 | 5.3 | – | > 50 | –
19 | Cc1cc(Nc2cc(F)cc(F)c2)n2ncnc2n1 | 9.4 | 21 | – | –
20 | Cc1cc(Nc2ccc(OC(F)(F)F)cc2)n2ncnc2n1 | 1.2 | 4 | – | IC50 [5]: > 100 µM
21 | Cc1cc(Nc2ccc(F)cc2)n2ncnc2n1 | 19 | > 100 | 50 | –
